From ChEMBL document CHEMBL1212730, “Augmented photoswitching modulates immune signaling” (Nat Chem Biol, 2009)
Blank lines part the entries; values can stand above or below the molecule they belong to. Active and inactive are the calls of the source. No cut-off for these calls is given here.

Assays:
[1] = target: T1, Protein phosphatase 3 catalytic subunit alpha (Homo sapiens, UniProt Q08209); assay: Inhibition of calcineurin-mediated NFAT activation in human Jurkat cells by luciferase reporter gene assay; format: cell-based
Outline: (§1)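 Cells were pretreated with non-irradiated compound, then either kept dark or irradiated at 740 nm for 1 h before PMA/ionomycin stimulation. Luciferase was read in lysed cells. Data are means ± s.d.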

[2] = target: T1, Protein phosphatase 3 catalytic subunit alpha; assay: Inhibition of calcineurin-mediated NFAT activation in human Jurkat cells measured after 45 min of irradiation with 740 nm light by luciferase reporter gene assay; format: cell-based
PBMC [3] = assay: Immunosuppressive activity in human PBMC assessed as decrease in PMA/ionomycin-induced IL-2 production measured at 4 hrs interval post irradiation of 45 mins with 740 nm light by flow cytometry; format: functional, cell-based
PBMC [4] = assay: Immunosuppressive activity in human PBMC assessed as decrease in PMA/ionomycin-induced IL-2 production measured at 4 hrs interval by flow cytometry; format: functional, cell-based
PBMC [5] = assay: Immunosuppressive activity in streptavidin-stimulated human PBMC assessed as decrease in PMA/ionomycin-induced IL-2 production measured at 4 hrs interval post irradiation of 45 mins with 740 nm light by flow cytometry; format: functional, cell-based
PBMC [6] = assay: Immunosuppressive activity in streptavidin-stimulated human PBMC assessed as decrease in PMA/ionomycin-induced IL-2 production measured at 4 hrs interval by flow cytometry; format: functional, cell-based
[7] = target: T1, Protein phosphatase 3 catalytic subunit alpha; assay: Inhibition of calcineurin-mediated streptavidin-coupled NFAT activation in human Jurkat cells by luciferase reporter gene assay; format: cell-based; outline: as §1
[8] = target: T1, Protein phosphatase 3 catalytic subunit alpha; assay: Inhibition of calcineurin-mediated streptavidin-coupled NFAT activation in human Jurkat cells measured after 45 min of irradiation with 740 nm light by luciferase reporter gene assay; format: cell-based
[9] = target: T2, Peptidyl-prolyl cis-trans isomerase A (Homo sapiens, UniProt P62937); assay: Inhibition of PPIase activity of cyclophilin 18 by protease coupled assay
Target sequence in this assay (P62937 whole entry): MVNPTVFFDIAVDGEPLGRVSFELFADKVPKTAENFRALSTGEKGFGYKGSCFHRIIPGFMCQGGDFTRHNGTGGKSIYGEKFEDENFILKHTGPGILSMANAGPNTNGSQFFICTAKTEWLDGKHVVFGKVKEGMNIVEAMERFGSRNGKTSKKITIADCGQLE

[10] = target: T2, Peptidyl-prolyl cis-trans isomerase A; assay: Binding affinity to cyclophilin 18 assessed as reduction in calcineurin activity by protease coupled assay
Outline: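 Cyp18 PPIase activity measured by a chymotrypsin-coupled protease assay with Suc-Ala-Phe-Pro-Phe-NH-Np as substrate at 7 °C. Cyp18 was 2.5 nM. Compound was tested non-irradiated, irradiated at 740 nm for 45 min, or irradiated and then kept dark overnight, with DMSO as control. Data are means ± s.d.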
Target sequence in this assay (P62937 whole entry): as above

[11] = target: T2, Peptidyl-prolyl cis-trans isomerase A; conditions: 200 nM
Target sequence in this assay (P62937 whole entry, looked up): as the sequence (P62937 whole entry) above

[12] = target: T2, Peptidyl-prolyl cis-trans isomerase A; assay: Binding affinity to streptavidin-coupled biotin-labeled cyclophilin 18 assessed as reduction in [33P] phosphatase activity of calcineurin by protease coupled assay
Target sequence in this assay (P62937 whole entry): as above

[13] = target: T2, Peptidyl-prolyl cis-trans isomerase A; conditions: 10 uM
Target sequence in this assay (P62937 whole entry, looked up): as the sequence (P62937 whole entry) above

[14] = target: T2, Peptidyl-prolyl cis-trans isomerase A; assay: Binding affinity to cyclophilin 18 assessed as reduction in [33P]phosphatase activity of calcineurin by protease coupled assay
Outline: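 Calcineurin phosphatase activity measured at 30 °C with 33P-labeled phosphocasein. CaN was 3.5 nM, with Cyp18 at the desired concentrations and 10 µM compound, either irradiated at 740 nm for 45 min or non-irradiated, with or without streptavidin. The inhibitor concentration refers to the Cyp18–compound complex. Data are means ± s.d.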
Target sequence in this assay (P62937 whole entry): as above

[15] = target: T2, Peptidyl-prolyl cis-trans isomerase A; conditions: Blood, 50 to 200 nM
Target sequence in this assay (P62937 whole entry, looked up): as the sequence (P62937 whole entry) above

[16] = target: T2, Peptidyl-prolyl cis-trans isomerase A; conditions: Blood, 50 to 200 nM; remark: listed apart in the source
Target sequence in this assay (P62937 whole entry, looked up): as the sequence (P62937 whole entry) above

[17] = target: T2, Peptidyl-prolyl cis-trans isomerase A; assay: Binding affinity to cyclophilin 18 by protease coupled assay
Target sequence in this assay (P62937 whole entry): as above

[18] = target: T2, Peptidyl-prolyl cis-trans isomerase A; conditions: Blood, Lysate, 50 to 200 nM
Target sequence in this assay (P62937 whole entry, looked up): as the sequence (P62937 whole entry) above

SMILES: C/C=C/C[C@@H](C)[C@@H](O)[C@H]1C(=O)N[C@@H](CC)C(=O)N(C)CC(=O)N(C)[C@@H](CC(C)C)C(=O)N[C@@H](C(C)C)C(=O)N(C)[C@@H](CC(C)C)C(=O)N[C@@H](C)C(=O)N[C@H](COCC(=O)Nc2ccc(N=Nc3ccc(NC(=O)CCCC[C@@H]4SC[C@@H]5NC(=O)N[C@@H]54)cc3)cc2)C(=O)N(C)[C@@H](CC(C)C)C(=O)N(C)[C@@H](CC(C)C)C(=O)N(C)[C@@H](C(C)C)C(=O)N1C
- IC50 [1]: 135 nM
- IC50 [2]: 89 nM
- Activity (PBMC [3]): Active
- Activity (PBMC [4]): Active
- Activity (PBMC [5]): Active
- Activity (PBMC [6]): inactive
- IC50 [7]: 16400 nM
- IC50 [8]: 1400 nM

SMILES: C/C=C/C[C@@H](C)[C@@H](O)[C@H]1C(=O)N[C@@H](CC)C(=O)N(C)CC(=O)N(C)[C@@H](CC(C)C)C(=O)N[C@@H](C(C)C)C(=O)N(C)[C@@H](CC(C)C)C(=O)N[C@@H](C)C(=O)N[C@H](COCC(=O)Nc2ccc(/N=N\c3ccc(NC(=O)COC[C@H]4NC(=O)[C@H](C)NC(=O)[C@H](CC(C)C)N(C)C(=O)[C@H](C(C)C)NC(=O)[C@H](CC(C)C)N(C)C(=O)CN(C)C(=O)[C@H](CC)NC(=O)[C@H]([C@H](O)[C@H](C)C/C=C/C)N(C)C(=O)[C@H](C(C)C)N(C)C(=O)[C@H](CC(C)C)N(C)C(=O)[C@H](CC(C)C)N(C)C4=O)cc3)cc2)C(=O)N(C)[C@@H](CC(C)C)C(=O)N(C)[C@@H](CC(C)C)C(=O)N(C)[C@@H](C(C)C)C(=O)N1C
- IC50 [9]: 30 nM
- IC50 [10]: 266 nM
- inhibition [11]: Active

- IC50 [1]: 75 nM
- IC50 [2]: 49 nM
SMILES: C/C=C/C[C@@H](C)[C@@H](O)[C@H]1C(=O)N[C@@H](CC)C(=O)N(C)CC(=O)N(C)[C@@H](CC(C)C)C(=O)N[C@@H](C(C)C)C(=O)N(C)[C@@H](CC(C)C)C(=O)N[C@@H](C)C(=O)N[C@H](COCC(=O)Nc2ccc(N=Nc3ccccc3)cc2)C(=O)N(C)[C@@H](CC(C)C)C(=O)N(C)[C@@H](CC(C)C)C(=O)N(C)[C@@H](C(C)C)C(=O)N1C

- IC50 [9]: 4.75 nM
- IC50 [12]: 227 nM
SMILES: C/C=C/C[C@@H](C)[C@@H](O)[C@H]1C(=O)N[C@@H](CC)C(=O)N(C)CC(=O)N(C)[C@@H](CC(C)C)C(=O)N[C@@H](C(C)C)C(=O)N(C)[C@@H](CC(C)C)C(=O)N[C@@H](C)C(=O)N[C@H](COCC(=O)Nc2ccc(/N=N/c3ccccc3)cc2)C(=O)N(C)[C@@H](CC(C)C)C(=O)N(C)[C@@H](CC(C)C)C(=O)N(C)[C@@H](C(C)C)C(=O)N1C

SMILES: C/C=C/C[C@@H](C)[C@@H](O)[C@H]1C(=O)N[C@@H](CC)C(=O)N(C)CC(=O)N(C)[C@@H](CC(C)C)C(=O)N[C@@H](C(C)C)C(=O)N(C)[C@@H](CC(C)C)C(=O)N[C@@H](C)C(=O)N[C@H](COCC(=O)Nc2ccc(/N=N/c3ccc(NC(=O)COC[C@H]4NC(=O)[C@H](C)NC(=O)[C@H](CC(C)C)N(C)C(=O)[C@H](C(C)C)NC(=O)[C@H](CC(C)C)N(C)C(=O)CN(C)C(=O)[C@H](CC)NC(=O)[C@H]([C@H](O)[C@H](C)C/C=C/C)N(C)C(=O)[C@H](C(C)C)N(C)C(=O)[C@H](CC(C)C)N(C)C(=O)[C@H](CC(C)C)N(C)C4=O)cc3)cc2)C(=O)N(C)[C@@H](CC(C)C)C(=O)N(C)[C@@H](CC(C)C)C(=O)N(C)[C@@H](C(C)C)C(=O)N1C
- IC50 [9]: 206 nM
- IC50 [10]: 487 nM
- IC50 [1]: 358 nM
- IC50 [2]: 140 nM
- inhibition [13]: 30%

SMILES: C/C=C/C[C@@H](C)[C@@H](O)[C@H]1C(=O)N[C@@H](CC)C(=O)N(C)CC(=O)N(C)[C@@H](CC(C)C)C(=O)N[C@@H](C(C)C)C(=O)N(C)[C@@H](CC(C)C)C(=O)N[C@@H](C)C(=O)N[C@H](COCC(=O)Nc2ccc(/N=N\c3ccc(NC(=O)CCCC[C@@H]4SC[C@@H]5NC(=O)N[C@@H]54)cc3)cc2)C(=O)N(C)[C@@H](CC(C)C)C(=O)N(C)[C@@H](CC(C)C)C(=O)N(C)[C@@H](C(C)C)C(=O)N1C
- IC50 [14]: 950 nM
- inhibition [15]: Active
- inhibition [16]: Active

- IC50 [9]: 2.79 nM
- IC50 [17]: 147 nM
SMILES: C/C=C/C[C@@H](C)[C@@H](O)[C@H]1C(=O)N[C@@H](CC)C(=O)N(C)CC(=O)N(C)[C@@H](CC(C)C)C(=O)N[C@@H](C(C)C)C(=O)N(C)[C@@H](CC(C)C)C(=O)N[C@@H](C)C(=O)N[C@H](COCC(=O)Nc2ccc(/N=N\c3ccccc3)cc2)C(=O)N(C)[C@@H](CC(C)C)C(=O)N(C)[C@@H](CC(C)C)C(=O)N(C)[C@@H](C(C)C)C(=O)N1C

SMILES: C/C=C/C[C@@H](C)[C@@H](O)[C@H]1C(=O)N[C@@H](CC)C(=O)N(C)CC(=O)N(C)[C@@H](CC(C)C)C(=O)N[C@@H](C(C)C)C(=O)N(C)[C@@H](CC(C)C)C(=O)N[C@@H](C)C(=O)N[C@H](COCC(=O)Nc2ccc(/N=N/c3ccc(NC(=O)CCCC[C@@H]4SC[C@@H]5NC(=O)N[C@@H]54)cc3)cc2)C(=O)N(C)[C@@H](CC(C)C)C(=O)N(C)[C@@H](CC(C)C)C(=O)N(C)[C@@H](C(C)C)C(=O)N1C
- inhibition [15]: Active
- inhibition [16]: Active
- inhibition [13]: 30%
- inhibition [18]: Active
